Laboratory results from ChEMBL document CHEMBL1133509, “Synthetic oleanane and ursane triterpenoids with modified rings A and C: a series of highly active inhibitors of nitric oxide production in mouse macrophages” (J Med Chem, 2000).

Organism: Mus musculus
Assay: Inhibition of nitric oxide (NO) production induced by interferon-gamma (IFN-gamma) in mouse macrophages; call rule not given here
Assay type: functional
Outline: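 Primary peritoneal macrophages from female CD-1 mice (5–10 weeks), harvested four days after i.p. injection of 4% thioglycollate broth. Seeded at 2 × 10^5 cells/well and incubated 48 h with 20 ng/mL recombinant mouse IFN-γ plus compound in DMSO (final ≤0.1%), with DMSO controls. Nitrite in supernatant measured by Griess reaction at 550 nm in triplicate against sodium nitrite standard curve. IC50 is the average of two experiments.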

Structure (SMILES) | IC50
COC(=O)[C@]12CC[C@@H](C)[C@H](C)C1C1=CC(=O)[C@@H]3[C@@]4(C)C=C(C#N)C(=O)C(C)(C)[C@@H]4CC[C@@]3(C)[C@]1(C)CC2 (stereo partly specified) | 100 nM
COC(=O)[C@]12CC[C@@H](C)[C@H](C)C1C1=CC(=O)[C@@H]3[C@@]4(C)C=CC(=O)C(C)(C)[C@@H]4CC[C@@]3(C)[C@]1(C)CC2 (stereo partly specified) | 8900 nM
COC(=O)[C@]12CCC(C)(C)CC1C1C(=O)C=C3[C@@]4(C)C=C(C(N)=O)C(=O)C(C)(C)[C@@H]4CC[C@@]3(C)[C@]1(C)CC2 (stereo partly specified) | 100 nM
COC(=O)[C@]12CCC(C)(C)CC1C1C(=O)C=C3[C@@]4(C)C=CC(=O)C(C)(C)[C@@H]4CC[C@@]3(C)[C@]1(C)CC2 (stereo partly specified) | 700 nM
CC1(C)CC[C@]2(CO)CC[C@]3(C)C(=CC(=O)[C@@H]4[C@@]5(C)C=CC(=O)C(C)(C)[C@@H]5CC[C@]43C)C2C1 (stereo partly specified) | 3000 nM
COC(=O)[C@]12CCC(C)(C)CC1C1C(=O)C[C@@H]3[C@@]4(C)C=CC(=O)C(C)(C)[C@@H]4CC[C@@]3(C)[C@]1(C)CC2 (stereo partly specified) | 14000 nM
C[C@@H]1CC[C@]2(C(=O)O)CC[C@]3(C)C(=CC(=O)[C@@H]4[C@@]5(C)C=C(C#N)C(=O)C(C)(C)[C@@H]5CC[C@]43C)C2[C@H]1C (stereo partly specified) | 800 nM
CC(=O)OC[C@]12CCC(C)(C)CC1C1=CC(=O)[C@@H]3[C@@]4(C)C=CC(=O)C(C)(C)[C@@H]4CC[C@@]3(C)[C@]1(C)CC2 (stereo partly specified) | > 40000 nM
COC(=O)[C@]12CCC(C)(C)CC1C1=CC(=O)[C@@H]3[C@@]4(C)C=CC(=O)C(C)(C)[C@@H]4CC[C@@]3(C)[C@]1(C)CC2 (stereo partly specified) | 2800 nM
CC1(C)CC[C@]2(C=O)CC[C@]3(C)C(=CC(=O)[C@@H]4[C@@]5(C)C=CC(=O)C(C)(C)[C@@H]5CC[C@]43C)C2C1 (stereo partly specified) | 3800 nM
COC(=O)[C@]12CCC(C)(C)CC1C1=CC[C@@H]3[C@@]4(C)C=CC(=O)C(C)(C)[C@@H]4CC[C@@]3(C)[C@]1(C)CC2 (stereo partly specified) | 31000 nM
CC1(C)CC[C@]2(C(=O)O)CC[C@]3(C)C(=CC(=O)[C@@H]4[C@@]5(C)C=CC(=O)C(C)(C)[C@@H]5CC[C@]43C)C2C1 (stereo partly specified) | 1100 nM
COC(=O)[C@]12CCC(C)(C)CC1C1C(=O)C=C3[C@@]4(C)C=C(C=O)C(=O)C(C)(C)[C@@H]4CC[C@@]3(C)[C@]1(C)CC2 (stereo partly specified) | 100 nM

Organism: Mus musculus
Assay: Evaluated for the inhibitory activity of (Nitric Oxide)NO production induced by interferon-gamma (IFN-gamma) in mouse macrophages( toxic to cells above 1 uM and is not active below 1 uM); Toxic
Assay type: functional, cell-based

Structure (SMILES) | IC50
C[C@@H]1CC[C@]2(C(=O)O)CC[C@]3(C)C(=CC[C@@H]4[C@@]5(C)CC[C@H](O)C(C)(C)[C@@H]5CC[C@]43C)C2[C@H]1C (stereo partly specified) | Toxic
COC(=O)C1=C[C@]2(C)C3=CC(=O)C4C5CC(C)(C)CC[C@]5(C(=O)OC)CC[C@@]4(C)[C@]3(C)CC[C@H]2C(C)(C)C1=O (stereo partly specified) | Toxic

Organism: Mus musculus
Assay: Evaluated for the inhibitory activity of (Nitric Oxide)NO production induced by interferon-gamma (IFN-gamma) in mouse macrophages(toxic to cells above 1 uM and is not active below 1 uM); Toxic
Assay type: functional, cell-based

Structure (SMILES) | IC50
COC(=O)[C@]12CCC(C)(C)CC1C1=CC[C@@H]3[C@@]4(C)C=C(C=O)C(=O)C(C)(C)[C@@H]4CC[C@@]3(C)[C@]1(C)CC2 (stereo partly specified) | Toxic
